Results: ChEMBL document CHEMBL1138476 (J Med Chem, 2009)

Key:
[1] = Clearance in chimpanzee at 0.5 mg/kg, iv; assay type: ADME, organism-based, Pan troglodytes; design: dose 0.5 mg/kg, route intravenous; conditions: in vivo
Summary of the method: (§1)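 Chimpanzee PK. Oral: 1 mg/kg in two alert animals, given as a 1 mg/mL suspension in 50–50 (v/v) 0.5% methylcellulose/Tang orange juice with 1% Tween-80. IV: 0.5 mg/kg in one animal in 10% DMAC, 70% propylene glycol and deionized water, infused over 10 min (0.2 mL/kg). EDTA blood was taken predose and at 2–96 h; iv sampling added 6, 15 and 30 min.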

Rattus norvegicus [2] = assay: Effect on acute renal function in rat assessed as change in urine pH per 100 gm body weight at 30 mg/kg, po (RVb= 7.74+/-0.07 mg/dl); assay type: functional
Canis familiaris [3] = assay: Effect on respiratory function in spontaneously breathing mongrel dog assessed as change in pulmonary compliance at 5 mg/kg after intravenous infusion for 15 mins (RVb= 0.8+/-2.0 %); assay type: functional, Canis lupus familiaris
Canis familiaris [4] = assay: Effect on respiratory function in spontaneously breathing mongrel dog assessed as change in heart rate at 5 mg/kg after intravenous infusion for 6 mins (RVb= -0.4+/-0.7 %); assay type: functional, Canis lupus familiaris
[5] = target: T1, Adenosine receptor A1 (Homo sapiens) (UniProt P30542); assay: Inhibition of ligand binding in adenosine A1 receptor; design: scale not given: the % may be the effect or the level left
T1 sequence (whole entry): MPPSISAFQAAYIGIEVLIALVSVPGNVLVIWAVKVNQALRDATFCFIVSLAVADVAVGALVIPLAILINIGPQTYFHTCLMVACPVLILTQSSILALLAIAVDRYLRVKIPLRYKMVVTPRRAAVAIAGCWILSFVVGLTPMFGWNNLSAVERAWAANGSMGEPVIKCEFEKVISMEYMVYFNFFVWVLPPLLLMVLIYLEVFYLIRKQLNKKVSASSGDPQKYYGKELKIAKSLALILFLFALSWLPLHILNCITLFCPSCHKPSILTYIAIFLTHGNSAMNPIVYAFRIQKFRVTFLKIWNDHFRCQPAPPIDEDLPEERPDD
Summary of the method: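 Screened at 10^-7 and 10^-5 M for binding inhibition. Then run twice in a dose–response format on the cloned rat adenosine A1 receptor expressed in CHO cells to obtain Ki.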

Canis familiaris [6] = assay: Effect on respiratory function in spontaneously breathing mongrel dog assessed as change in peak expiratory flow at 5 mg/kg after intravenous infusion for 60 mins (RVb= 0.4+/-6.7 %); assay type: functional, Canis lupus familiaris
Rattus norvegicus [7] = assay: Effect on acute renal function in rat assessed as change in urine creatinine level per 100 gm body weight at 30 mg/kg, po (RVb= 16.2+/-3.3 mg/dl); assay type: functional
Rattus norvegicus [8] = assay: Effect on acute renal function in rat assessed as change in urine phosphate level per 100 gm body weight at 30 mg/kg, po (RVb= 8.7+/-2.3 mg/dl); assay type: functional
Canis familiaris [9] = assay: Effect on respiratory function in spontaneously breathing mongrel dog assessed as change in respiration rate at 5 mg/kg after intravenous infusion for 30 mins (RVb= -4.5+/-8.2 %); assay type: functional, Canis lupus familiaris
Rattus norvegicus [10] = assay: Toxicity in rat assessed as total distance traveled at 30 mg/kg, po after 1 hr by spontaneous locomotor test; assay type: functional
Summary of the method: (§2)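 Rat spontaneous locomotor activity test with oral dosing in 0.25% Methocel 1 h before testing, at doses up to 100 mg/kg. Values are mean ± SEM, with N rats per group, compared with the vehicle (zero-dose) group.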

Rattus norvegicus [11] = assay: Ex vivo receptor occupancy of CRF receptor in rat brain at 1 mg/kg, po by [125I]sauvagine binding and autoradiography relative to control; assay type: functional
Summary of the method: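 Rats were given 0.3, 1, 3, 10 or 30 mg/kg po in 0.25% Methocel 60 min before sacrifice. Brains were removed, sectioned and frozen at −80 °C. Ex vivo CRF receptor binding gave occupancy relative to vehicle-treated rats, reported as mean ± SEM.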

Canis familiaris [12] = assay: Effect on respiratory function in spontaneously breathing mongrel dog assessed as change in pulmonary compliance at 5 mg/kg after intravenous infusion for 6 mins (RVb= 6.0+/-4.2 %); assay type: functional, Canis lupus familiaris
Substance-K receptor = target: T2, Substance-K receptor (Homo sapiens, UniProt P21452); assay: Binding affinity to human neurokinin 2 receptor
T2 sequence (P21452 whole entry): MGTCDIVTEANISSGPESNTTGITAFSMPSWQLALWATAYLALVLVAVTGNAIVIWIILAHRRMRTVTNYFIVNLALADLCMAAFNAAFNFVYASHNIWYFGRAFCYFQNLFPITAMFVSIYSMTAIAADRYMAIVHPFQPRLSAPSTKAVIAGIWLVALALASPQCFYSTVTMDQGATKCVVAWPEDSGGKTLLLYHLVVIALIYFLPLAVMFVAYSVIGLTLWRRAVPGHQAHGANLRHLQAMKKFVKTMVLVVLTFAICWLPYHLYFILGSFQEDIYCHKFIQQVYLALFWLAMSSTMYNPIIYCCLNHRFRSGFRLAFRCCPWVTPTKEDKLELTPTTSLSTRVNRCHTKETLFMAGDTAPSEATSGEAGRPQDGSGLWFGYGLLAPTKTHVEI
Summary of the method: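 Human neurokinin 2 receptor binding, contracted out as part of a broad screen.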

[13] = Plasma concentration in spontaneously breathing dog at 5 mg/kg, iv after 6 mins; assay type: ADME, organism-based, Canis lupus familiaris; design: dose 5 mg/kg, route intravenous
Summary of the method: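 Spontaneously breathing, barbiturate-anesthetized mongrel dogs (n = 4) infused iv at 5.0 mg/kg over 6 min. Total pooled plasma concentrations taken at 6, 15, 30 and 60 min.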

Rattus norvegicus [14] = assay: Toxicity in rat assessed as time spent on rotarod at 10 mg/kg, po after 1 hr by rotarod test; assay type: organism-based; design: dose 10 mg/kg, route oral; conditions: in vivo
Summary of the method: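 Rats, n = 8 per dose, dosed po in 0.25% Methocel 1 h before testing, at 0, 1.0, 3.0, 10, 30 and 100 mg/kg. Read-out is time on rotorod (s), mean ± SEM, compared with the vehicle (zero-dose) group.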

Rattus norvegicus [15] = assay: Effect on acute renal function in rat assessed as change in urine chloride level per 100 gm body weight at 30 mg/kg, po (RVb= 95.3+/-11.6 mg/dl); assay type: functional
[16] = Plasma concentration in rat at 30 mg/kg, po after 1 hr; assay type: ADME, organism-based; design: dose 30 mg/kg, route oral
Summary of the method: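 Rats (n = 9, renal function study) given 30 mg/kg po; plasma levels measured in a separate cohort dosed the same way, sampled at 1 and 5 h after dosing.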

Rattus norvegicus [17] = assay: Effect on acute renal function in rat assessed as change in urine urea level per 100 gm body weight at 30 mg/kg, po (RVb= 321+/-62 mg/dl); assay type: functional
Canis familiaris [18] = assay: Effect on respiratory function in spontaneously breathing mongrel dog assessed as change in intrapleural pressure at 5 mg/kg after intravenous infusion for 60 mins (RVb= 18.5+/-19.9 %); assay type: functional, Canis lupus familiaris
Rattus norvegicus [19] = assay: Toxicity in rat assessed as total distance traveled at 100 mg/kg, po after 1 hr by spontaneous locomotor test; assay type: organism-based; design: dose 100 mg/kg, route oral; conditions: in vivo; summary of the method: as §2
Canis familiaris [20] = assay: Effect on respiratory function in spontaneously breathing mongrel dog assessed as change in minute volume at 5 mg/kg after intravenous infusion for 60 mins (RVb= -13.4+/-10.7 %); assay type: functional, Canis lupus familiaris
[21] = Cmax in chimpanzee at 1 mg/kg, po; assay type: ADME, organism-based, Pan troglodytes; design: dose 1 mg/kg, route oral; conditions: in vivo; summary of the method: as §1
Canis familiaris [22] = assay: Effect on respiratory function in spontaneously breathing mongrel dog assessed as change in peak expiratory flow at 5 mg/kg after intravenous infusion for 15 mins (RVb= -8.4+/-6.6 %); assay type: functional, Canis lupus familiaris

clearance [1]: 2 mL/min/kg
Activity [5]: 90%
IC50 (Substance-K receptor): 4.9 µM
concentration at 0.1 h [13]: 1790 nM
concentration at 1 h [16]: 3990 nM
Cmax [21]: 840 nM
Structure (SMILES): CC[C@@H](C)Nc1nc(C)nc2c(-c3ccc(OC)nc3C)c(C)nn12 [PEXACERFONT]
Activity (Rattus norvegicus [2]): 7.74
Activity (Canis familiaris [3]): -2.2%
Activity (Canis familiaris [4]): -0.3%
Activity (Canis familiaris [6]): 7.5%
Activity (Rattus norvegicus [7]): 8 mg/dL
Activity (Rattus norvegicus [8]): 4.6 mg/dL
Activity (Canis familiaris [9]): -32.5%
Activity (Rattus norvegicus [10]): 4846 cm
Activity (Rattus norvegicus [11]): 26%
Activity (Canis familiaris [12]): -2.5%
Time (Rattus norvegicus [14]): 158 s
Activity (Rattus norvegicus [15]): 80 mmol/L
Activity (Rattus norvegicus [17]): 166 mg/dL
Activity (Canis familiaris [18]): 0.7%
Activity (Rattus norvegicus [19]): 4041 cm
Activity (Canis familiaris [20]): -6%
Activity (Canis familiaris [22]): -0.1%
